Active and inactive are the calls of the source. The calls are words filed in the database; no cut-off is given here.
Legend:
MCF7 [1] = assay: Cytotoxicity against human MCF7 cells assessed as cell viability after 48 hrs by MTS assay; assay type: functional, cell-based; conditions: MCF7, 48 h
How it was run: (§1)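 Cells grown in RPMI-1640 or DMEM with 10% FBS at 37 °C, 5% CO2. Seeded, incubated 12 h, then exposed to a range of concentrations in triplicate for 48 h. Viability read by MTS reduction to formazan. IC50 calculated by Reed and Muench method; cis-platin positive control.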

SW480 [2] = assay: Cytotoxicity against human SW480 cells assessed as cell viability after 48 hrs by MTS assay; assay type: functional, cell-based; conditions: SW480, 48 h; how it was run: as §1
MCF7 [3] = assay: Cytotoxicity against human MCF7 cells assessed growth inhibition at 40 uM after 48 hrs by MTS assay relative to control; assay type: functional
How it was run: (§2)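 Cultured in RPMI-1640 or DMEM with 10% FBS at 37 °C under 5% CO2. Cells seeded, given 12 h at 37 °C, then treated with compound at 40 μM for 48 h. Growth inhibition measured by MTS assay (formazan colorimetry).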

[4] = Cytotoxicity against human SMMC7721 cells assessed as cell viability after 48 hrs by MTS assay; assay type: functional, cell-based; conditions: SMMC-7721, 48 h; how it was run: as §1
A549 [5] = assay: Cytotoxicity against human A549 cells assessed growth inhibition at 40 uM after 48 hrs by MTS assay relative to control; assay type: functional; how it was run: as §2
SMMC-7721 = assay: Cytotoxicity against human SMMC7721 cells assessed growth inhibition at 40 uM after 48 hrs by MTS assay relative to control; assay type: functional; how it was run: as §2
A549 [6] = assay: Cytotoxicity against human A549 cells assessed as cell viability after 48 hrs by MTS assay; assay type: functional, cell-based; conditions: A549, 48 h; how it was run: as §1
SW480 [7] = assay: Cytotoxicity against human SW480 cells assessed growth inhibition at 40 uM after 48 hrs by MTS assay relative to control; assay type: functional; how it was run: as §2
HL-60 = assay: Cytotoxicity against human HL60 cells assessed growth inhibition at 40 uM after 48 hrs by MTS assay relative to control; assay type: functional; how it was run: as §2
[8] = Cytotoxicity against human HL60 cells assessed as cell viability after 48 hrs by MTS assay; assay type: functional, cell-based; conditions: HL-60, 48 h; how it was run: as §1

Structure (SMILES)	IC50 (MCF7 [1]) [µM]	IC50 (SW480 [2]) [µM]	growth inhibition (GI) (MCF7 [3])	IC50 [4] [µM]	growth inhibition (GI) (A549 [5])	growth inhibition (GI) (SMMC-7721)	IC50 (A549 [6]) [µM]	growth inhibition (GI) (SW480 [7])	growth inhibition (GI) (HL-60)	IC50 [8] [µM]
C[C@H]1C(=O)[C@]23C[C@@H]1CC[C@H]2C12[C@H](CCC(C)(C)[C@H]1CO[C@@H]2O)OC3=O (stereo not given in full)	> 40	> 40	inactive	> 40	inactive	inactive	> 40	inactive	inactive	> 40
CO[C@@H]1OC(O)C23[C@H](CCC(C)(C)[C@@H]12)OC(=O)[C@@]12C[C@H](CC[C@@H]31)[C@@H](C)C2=O (stereo not given in full)	> 40	> 40	inactive	> 40	inactive	inactive	> 40	inactive	inactive	> 40
C[C@H]1C(=O)[C@]23C[C@@H]1CC[C@H]2C12CO[C@@H](O)[C@@H]1C(C)(C)[C@@H](O)C[C@@H]2OC3=O (stereo not given in full)	> 40	> 40	inactive	> 40	inactive	inactive	> 40	inactive	inactive	> 40
C=C1[C@H]2CC[C@@H]3[C@](C2)(C(=O)O[C@H]2C[C@@H]4OC5O[C@@H](O)[C@H](C4(C)C)[C@@]523)[C@@H]1O	> 40	> 40	inactive	> 40	inactive	inactive	> 40	inactive	inactive	> 40
C[C@@H]1C(=O)[C@]23C[C@@H]1CC[C@H]2C12CO[C@@H](O)[C@@H]1C(C)(C)CC[C@@H]2OC3=O (stereo not given in full)	> 40	> 40	inactive	> 40	inactive	inactive	> 40	inactive	inactive	> 40
CO[C@H]1O[C@@H](O)[C@@H]2C(C)(C)CC[C@@H]3OC(=O)[C@@]45C[C@H](CC[C@H]4C132)[C@@H](C)C5=O (stereo not given in full)	> 40	> 40	inactive	> 40	inactive	inactive	> 40	inactive	inactive	> 40
CO[C@@H]1O[C@@H](O)[C@@H]2C(C)(C)CC[C@@H]3OC(=O)[C@@]45C[C@H](CC[C@H]4C132)[C@@H](C)C5=O (stereo not given in full)	> 40	> 40	inactive	> 40	inactive	inactive	> 40	inactive	inactive	> 40
C[C@H]1C(=O)[C@]23C[C@@H]1C[C@@H](O)[C@H]2C12CO[C@@H](O)[C@@H]1C(C)(C)CC[C@@H]2OC3=O (stereo not given in full)	> 40	> 40	inactive	> 40	inactive	inactive	> 40	inactive	inactive	> 40
COC[C@@H]1C(=O)[C@]23C[C@@H]1C[C@@H](O)[C@H]2C12CO[C@@H](O)[C@@H]1C(C)(C)CC[C@@H]2OC3=O (stereo not given in full)	> 40	> 40	inactive	> 40	inactive	inactive	> 40	inactive	inactive	> 40
C=C1[C@H]2C[C@@H](O)[C@H]3C45CO[C@@H]6OC[C@](C)(CC[C@@H]4OC(=O)[C@]3(C2)[C@@H]1O)[C@@H]65 (stereo not given in full)	> 40	> 40	inactive	> 40	inactive	inactive	> 40	inactive	inactive	> 40
C=C1C(=O)[C@]23C[C@@H]1C[C@@H](O)[C@H]2C12C(O)O[C@@H]4OC(O)[C@](C)(CC[C@@H]1OC3=O)[C@@H]42 (stereo not given in full)	> 40	> 40	inactive	> 40	inactive	inactive	> 40	inactive	inactive	> 40
C[C@]12CC[C@@H]3OC(=O)[C@@]45C[C@H](C[C@@H](O)[C@@H]4[C@]34CO[C@H](OC1)[C@H]24)[C@@]1(CCC2=C(O1)[C@]13C[C@@H]2C[C@@H](O)[C@@H]1[C@]12CO[C@@H]4OC[C@](C)(CC[C@@H]1OC3=O)[C@@H]42)C5=O	> 40	> 40	inactive	> 40	inactive	inactive	> 40	inactive	inactive	> 40
C[C@H]1C(=O)[C@]23C[C@@H]1CC[C@H]2C12CO[C@@H](O)[C@@H]1C(C)(C)CC[C@@H]2OC3=O (stereo not given in full)	> 40	> 40	inactive	> 40	inactive	inactive	> 40	inactive	inactive	> 40
C[C@H]1C(=O)[C@]23C[C@@H]1CC[C@H]2C12C(O)O[C@@H](O)[C@@H]1C(C)(C)CC[C@@H]2OC3=O (stereo not given in full)	> 40	> 40	inactive	> 40	inactive	inactive	> 40	inactive	inactive	> 40
C=C1[C@H]2CC[C@H]3C45C(O)O[C@@H](OC)[C@@H]4C(C)(C)CC[C@@H]5OC(=O)[C@]3(C2)[C@@H]1O (stereo not given in full)	> 40	> 40	inactive	> 40	inactive	inactive	> 40	inactive	inactive	> 40
C[C@H]1C(=O)[C@]23C[C@@H]1CC[C@H]2C12[C@H](O)OC[C@@H]1C(C)(C)CC[C@@H]2OC3=O (stereo not given in full)	> 40	> 40	inactive	> 40	inactive	inactive	> 40	inactive	inactive	> 40
CC1(C)[C@@H]2C[C@@H]3OC(=O)[C@@]45C[C@H](CC[C@H]4[C@]34C(O[C@@H](O)[C@H]14)O2)[C@](C)(O)C5=O	> 40	> 40	inactive	> 40	inactive	inactive	> 40	inactive	inactive	> 40
COC[C@H]1C(=O)[C@]23C[C@@H]1C[C@@H](O)[C@H]2C12CO[C@@H](O)[C@@H]1C(C)(C)CC[C@@H]2OC3=O (stereo not given in full)	> 40	> 40	inactive	> 40	inactive	inactive	> 40	inactive	inactive	> 40
C=C1C(=O)[C@]23C[C@@H]1C[C@@H](O)[C@H]2C12CO[C@@H](O)[C@@H]1C(C)(C)[C@@H](O)C[C@@H]2OC3=O (stereo not given in full)	> 40	> 40	inactive	> 40	inactive	inactive	> 40	inactive	inactive	> 40
